Results published in ChEMBL document CHEMBL1148376, “Synthesis, monoamine transporter binding properties, and behavioral pharmacology of a series of 3beta-(substituted phenyl)-2beta-(3'-substituted isoxazol-5-yl)tropanes” (J Med Chem, 2004).

Key:
[1] = target: Sodium-dependent dopamine transporter (Rattus norvegicus, UniProt P23977); assay: Inhibitory concentration required to inhibit dopamine transporter DAT was determined by using [3H]WIN-35428 radioligand
Procedure, shortened: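 Competition binding at the DAT with 0.5 nM [3H]WIN35,428 (final concentration). Other procedures follow earlier published methods.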

Mus musculus [2] = assay: Percent change in locomotor activity in mice at 3 mg/kg i.p. in 1 h.; format: functional; details: route intraperitoneal
Procedure, shortened: (§1)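 Mice habituated 1/2 h to photocell activity chambers, then injected ip with compound homogenized in 0.5% methyl cellulose (10 mL/kg); vehicle controls; N = 5 or 6 per dose. Photobeam interruptions recorded in 10-min bins for 4 h, grouped into 1-h bins; one-way ANOVA with Newman-Keuls post hoc test (p < 0.05).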

Mus musculus [3] = assay: Percent change in locomotor activity in mice at 3 mg/kg i.p. in 2 h.; format: functional; details: route intraperitoneal; procedure, shortened: as §1
Mus musculus [4] = assay: Percent change in locomotor activity in mice at 3 mg/kg i.p. in 3 h.; format: functional; details: route intraperitoneal; procedure, shortened: as §1
Mus musculus [5] = assay: Percent change in locomotor activity in mice at 3 mg/kg i.p. in 4 h.; format: functional; details: route intraperitoneal; procedure, shortened: as §1
Mus musculus [6] = assay: Percent change in locomotor activity in mice at 1 mg/kg i.p. in 1 h.; format: functional; details: route intraperitoneal
Mus musculus [7] = assay: Percent change in locomotor activity in mice at 1 mg/kg i.p. in 2 h.; format: functional; details: route intraperitoneal; procedure, shortened: as §1
Mus musculus [8] = assay: Percent change locomotor activity in mice at 1 mg/kg i.p. in 3 h.; format: functional; details: route intraperitoneal; procedure, shortened: as §1
Mus musculus [9] = assay: Percent change in locomotor activity in mice at 1 mg/kg i.p. in 4 h.; format: functional; details: route intraperitoneal; procedure, shortened: as §1
Mus musculus [10] = assay: Percent change from vehicle in locomotor activity in mice at 10 mg/kg (ip) in 1 h; format: functional
Mus musculus [11] = assay: Percent change from vehicle in locomotor activity in mice at 10 mg/kg (ip) in 2 h; format: functional
Mus musculus [12] = assay: Percent change from vehicle in locomotor activity in mice at 10 mg/kg (ip) in 3 h; format: functional
Mus musculus [13] = assay: Percent change from vehicle in locomotor activity in mice at 10 mg/kg (ip) in 4 h; format: functional
Mus musculus [14] = species on record: Mus musculus; assay: Effective dose for locomotor activity in mice in the peak hour.; format: functional
Mus musculus [15] = species on record: Mus musculus; assay: Hour 1 ratio to cocaine was determined for locomotor activity in mice; format: functional
[16] = target: T1, Norepinephrine transporter (Rattus norvegicus, UniProt Q9WTR4); assay: Binding affinity towards norepinephrine transporter was determined using [3H]nisoxetine radioligand.
T1 sequence (Q9WTR4 whole entry): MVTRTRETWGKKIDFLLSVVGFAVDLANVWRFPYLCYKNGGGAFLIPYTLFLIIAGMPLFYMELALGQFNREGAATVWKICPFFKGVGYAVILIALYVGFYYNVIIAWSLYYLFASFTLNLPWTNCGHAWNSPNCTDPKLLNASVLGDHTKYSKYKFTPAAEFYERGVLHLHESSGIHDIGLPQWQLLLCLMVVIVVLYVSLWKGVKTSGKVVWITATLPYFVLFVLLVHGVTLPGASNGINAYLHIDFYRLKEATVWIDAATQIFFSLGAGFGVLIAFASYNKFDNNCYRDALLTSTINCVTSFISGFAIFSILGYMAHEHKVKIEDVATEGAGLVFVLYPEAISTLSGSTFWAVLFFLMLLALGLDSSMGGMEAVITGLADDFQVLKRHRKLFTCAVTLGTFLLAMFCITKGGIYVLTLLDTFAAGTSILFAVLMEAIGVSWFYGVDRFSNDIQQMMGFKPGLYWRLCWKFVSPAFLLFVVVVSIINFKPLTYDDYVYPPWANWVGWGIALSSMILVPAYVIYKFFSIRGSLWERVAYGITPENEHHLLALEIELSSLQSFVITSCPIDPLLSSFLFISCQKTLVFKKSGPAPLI
Procedure, shortened: (§2)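 Competition binding at the NET with 0.5 nM [3H]nisoxetine (final concentration). Other procedures follow earlier published methods.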

[17] = target: T1, Norepinephrine transporter; assay: Inhibition of norepinephrine transporter (NET) determined using [3H]nisoxetine radioligand.; procedure, shortened: as §2
Rattus norvegicus [18] = assay: Drug discrimination effect of compound in rats, expressed as percent of rats choosing the cocaine lever at dose 1 mg/kg (ip); format: functional
Rattus norvegicus [19] = assay: Drug discrimination effect of compound in rats, expressed as percent of rats choosing the cocaine lever at dose 10 mg/kg (ip); format: functional
Rattus norvegicus [20] = assay: Drug discrimination effect of compound in rats, expressed as percent of rats choosing the cocaine lever at dose 3 mg/kg (ip); format: functional
Rattus norvegicus [21] = assay: Drug discrimination effect of compound in rats, expressed as percent of rats choosing the cocaine lever at dose 5.6 mg/kg (ip); format: functional
Rattus norvegicus [22] = assay: Effective dose for drug discrimination effect in rat (ip); format: functional
Procedure, shortened: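 Cocaine-trained rat drug discrimination, FR10, 10-min sessions. Compound in 0.5% methyl cellulose given ip 15 min before session, usually to 7-8 rats per dose. Doses were raised from ≤20% to ≥80% cocaine-lever choice, capped at 30 mg/kg, >50% loss of pressing, or side effects.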

[23] = target: T2, Sodium-dependent serotonin transporter (Rattus norvegicus, UniProt P31652); assay: Binding affinity towards serotonin transporter 5-HTT was determined using [3H]paroxetine radioligand.
T2 sequence (P31652 whole entry): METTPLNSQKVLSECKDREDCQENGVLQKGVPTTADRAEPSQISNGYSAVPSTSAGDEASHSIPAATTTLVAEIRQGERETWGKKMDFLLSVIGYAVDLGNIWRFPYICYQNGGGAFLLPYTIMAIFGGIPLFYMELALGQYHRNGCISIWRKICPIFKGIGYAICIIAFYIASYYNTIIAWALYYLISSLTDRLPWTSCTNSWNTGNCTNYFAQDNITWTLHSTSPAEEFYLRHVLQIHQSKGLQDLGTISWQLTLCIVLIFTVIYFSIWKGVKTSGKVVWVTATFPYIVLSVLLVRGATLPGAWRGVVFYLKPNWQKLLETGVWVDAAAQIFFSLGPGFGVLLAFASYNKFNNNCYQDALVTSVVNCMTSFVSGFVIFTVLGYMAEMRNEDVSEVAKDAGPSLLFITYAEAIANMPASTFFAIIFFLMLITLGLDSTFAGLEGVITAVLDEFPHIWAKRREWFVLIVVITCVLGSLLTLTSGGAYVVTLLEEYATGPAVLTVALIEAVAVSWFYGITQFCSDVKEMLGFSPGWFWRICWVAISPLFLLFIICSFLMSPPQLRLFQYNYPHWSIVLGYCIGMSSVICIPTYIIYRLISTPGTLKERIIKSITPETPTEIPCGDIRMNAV
Procedure, shortened: (§3)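 Competition binding at the 5-HTT with 0.2 nM [3H]paroxetine (final concentration). Other procedures follow earlier published methods.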

[24] = target: T2, Sodium-dependent serotonin transporter; assay: Inhibitory concentration required to inhibit serotonin transporter 5-HTT was determined by using [3H]paroxetine radioligand; procedure, shortened: as §3
Mus musculus [25] = assay: Percent change from vehicle in locomotor activity in mice at 0.3 mg/kg (ip) in 1 h; format: functional
Mus musculus [26] = assay: Percent change from vehicle in locomotor activity in mice at 0.3 mg/kg (ip) in 2 h; format: functional
Mus musculus [27] = assay: Percent change from vehicle in locomotor activity in mice at 0.3 mg/kg (ip) in 3 h; format: functional
Mus musculus [28] = assay: Percent change from vehicle in locomotor activity in mice at 0.3 mg/kg (ip) in 4 h; format: functional
Rattus norvegicus [29] = assay: Drug discrimination effect of compound in rats, expressed as percent of rats choosing the cocaine lever at dose 1.7 mg/kg (ip); format: functional
Rattus norvegicus [30] = assay: Drug discrimination effect of compound in rats, expressed as percent of rats choosing the cocaine lever at dose 0.1 mg/kg (ip); format: functional
Rattus norvegicus [31] = assay: Drug discrimination effect of compound in rats, expressed as percent of rats choosing the cocaine lever at dose 0.17 mg/kg (ip); format: functional
Rattus norvegicus [32] = assay: Drug discrimination effect of compound in rats, expressed as percent of rats choosing the cocaine lever at dose 0.3 mg/kg (ip); format: functional
Rattus norvegicus [33] = assay: Drug discrimination effect of compound in rats, expressed as percent of rats choosing the cocaine lever at dose 0.56 mg/kg (ip); format: functional

Sequence of Sodium-dependent dopamine transporter (P23977 whole entry): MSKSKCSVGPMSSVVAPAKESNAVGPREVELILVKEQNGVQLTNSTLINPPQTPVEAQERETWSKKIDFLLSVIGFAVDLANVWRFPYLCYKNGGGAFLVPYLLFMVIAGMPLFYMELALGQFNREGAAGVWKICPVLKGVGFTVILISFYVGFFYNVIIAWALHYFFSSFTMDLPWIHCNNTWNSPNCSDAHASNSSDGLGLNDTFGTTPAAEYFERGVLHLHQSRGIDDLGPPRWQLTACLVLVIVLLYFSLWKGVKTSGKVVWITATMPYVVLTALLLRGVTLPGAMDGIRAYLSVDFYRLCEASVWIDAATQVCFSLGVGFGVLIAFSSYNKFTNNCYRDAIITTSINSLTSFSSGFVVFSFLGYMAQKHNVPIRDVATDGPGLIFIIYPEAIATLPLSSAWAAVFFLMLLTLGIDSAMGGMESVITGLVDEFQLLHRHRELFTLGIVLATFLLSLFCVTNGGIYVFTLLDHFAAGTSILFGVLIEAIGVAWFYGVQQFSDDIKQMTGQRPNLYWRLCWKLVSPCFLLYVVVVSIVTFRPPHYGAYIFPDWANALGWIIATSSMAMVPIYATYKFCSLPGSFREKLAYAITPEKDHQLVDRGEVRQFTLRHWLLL

SMILES	IC50 [1] [nM]	Change (Mus musculus [2]) [%]	Change (Mus musculus [3]) [%]	Change (Mus musculus [4]) [%]	Change (Mus musculus [5]) [%]	Change (Mus musculus [6]) [%]	Change (Mus musculus [7]) [%]	Change (Mus musculus [8]) [%]	Change (Mus musculus [9]) [%]	ED50 (Mus musculus [14]) [mg/kg]	Ratio (Mus musculus [15])	Ki [16] [nM]	IC50 [17] [nM]	Drug discrimination effect (Rattus norvegicus [18]) [%]	ED50 (Rattus norvegicus [22]) [mg/kg]	Ki [23] [nM]	IC50 [24] [nM]	Change (Mus musculus [25]) [%]	Change (Mus musculus [26]) [%]	Change (Mus musculus [27]) [%]	further results
Cc1ccc(-c2cc(C3C(c4ccc(Cl)cc4)CC4CCC3N4C)on2)cc1 (configuration not stated)	4.09	23	153	265	119	8	44	-49	170	3.9	0.7	1030	1710	14	5.95	522	5740				Change (Mus musculus [10]): 308%; Change (Mus musculus [11]): 1034%; Change (Mus musculus [12]): 1024%; Change (Mus musculus [13]): 493%; Drug discrimination effect (Rattus norvegicus [19]): 88%; Drug discrimination effect (Rattus norvegicus [20]): 14%; Drug discrimination effect (Rattus norvegicus [21]): 50%
CN1C2CCC1C(c1cc(C(C)(C)C)no1)C(c1ccc(Cl)cc1)C2 (configuration not stated)	7.31	112	204	206	-29	41	103	135	33	4	0.9	3810	6320	0	3.04	3350	36800				Change (Mus musculus [10]): 388%; Change (Mus musculus [11]): 769%; Change (Mus musculus [12]): 1272%; Change (Mus musculus [13]): 229%; Drug discrimination effect (Rattus norvegicus [19]): 83%; Drug discrimination effect (Rattus norvegicus [20]): 50%; Drug discrimination effect (Rattus norvegicus [21]): 88%
CC(C)c1cc(C2C(c3ccc(Cl)cc3)CC3CCC2N3C)on1 (configuration not stated)	1.19	876	995	680	1745	370	632	188	-2	0.8	1.9	575	954	13		211	2320	34	41	-21	Change (Mus musculus [28]): -39%; Drug discrimination effect (Rattus norvegicus [29]): 25%; Drug discrimination effect (Rattus norvegicus [20]): 63%
Cc1ccc(C2CC3CCC(C2c2cc(C)no2)N3C)cc1 (configuration not stated)	0.93	478	552	986	221	341	413	392	78	1.1	1.1	153	254		0.28	348		140	156	75	Change (Mus musculus [28]): 48%; Drug discrimination effect (Rattus norvegicus [30]): 13%; Drug discrimination effect (Rattus norvegicus [31]): 0%; Drug discrimination effect (Rattus norvegicus [32]): 83%
CN1C2CCC1C(c1ccno1)C(c1ccc(Cl)cc1)C2 (configuration not stated)	0.77	486	137	-40	-71	186	284	345	182	1.2	1.1	52	87	100	0.41	8.2	91	57	86	70	Change (Mus musculus [28]): -20%; Drug discrimination effect (Rattus norvegicus [30]): 13%; Drug discrimination effect (Rattus norvegicus [31]): 29%; Drug discrimination effect (Rattus norvegicus [32]): 63%; Drug discrimination effect (Rattus norvegicus [33]): 25%
CCc1cc(C2C(c3ccc(C)cc3)CC3CCC2N3C)on1 (configuration not stated)	1.62	613	893	725	81	449	489	222	48	0.9	1.4	180	299	75	0.82	582	6400	34	99	173	Change (Mus musculus [28]): -72%; Drug discrimination effect (Rattus norvegicus [32]): 0%; Drug discrimination effect (Rattus norvegicus [29]): 100%; Drug discrimination effect (Rattus norvegicus [33]): 14%
Cc1ccc(C2CC3CCC(C2c2ccno2)N3C)cc1 (configuration not stated)	1.37	698	666	571	125	319	214	48	-32	1				100	0.19	38	414	-13	-12	136	Change (Mus musculus [28]): -28%; Drug discrimination effect (Rattus norvegicus [30]): 0%; Drug discrimination effect (Rattus norvegicus [31]): 43%; Drug discrimination effect (Rattus norvegicus [32]): 83%
